Drawing on ChEMBL document CHEMBL1126717 (J Med Chem, 1993), this text covers IC50 and inhibition for 17 compounds.

Common to all, as to format: cell-based
Test [1] has as its target T1, Cyclooxygenase (Rattus norvegicus, UniProt P35355+Q63921).
T1 sequence (P35355 whole entry): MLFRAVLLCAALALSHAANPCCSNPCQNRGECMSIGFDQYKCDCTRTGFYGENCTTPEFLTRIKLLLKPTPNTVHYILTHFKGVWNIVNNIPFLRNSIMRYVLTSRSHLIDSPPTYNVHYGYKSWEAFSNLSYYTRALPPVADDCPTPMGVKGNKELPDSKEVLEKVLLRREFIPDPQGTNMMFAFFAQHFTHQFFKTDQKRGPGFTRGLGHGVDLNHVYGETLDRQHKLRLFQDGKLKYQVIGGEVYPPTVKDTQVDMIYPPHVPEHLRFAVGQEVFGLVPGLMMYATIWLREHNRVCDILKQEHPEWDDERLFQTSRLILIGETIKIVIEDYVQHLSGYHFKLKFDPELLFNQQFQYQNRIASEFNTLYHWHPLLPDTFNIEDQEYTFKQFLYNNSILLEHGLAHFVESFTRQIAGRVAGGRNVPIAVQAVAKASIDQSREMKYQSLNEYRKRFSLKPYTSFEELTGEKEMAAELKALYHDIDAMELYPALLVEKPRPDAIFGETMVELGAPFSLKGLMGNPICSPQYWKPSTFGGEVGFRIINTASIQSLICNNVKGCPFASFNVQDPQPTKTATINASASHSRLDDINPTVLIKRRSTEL
T1 sequence (Q63921 whole entry): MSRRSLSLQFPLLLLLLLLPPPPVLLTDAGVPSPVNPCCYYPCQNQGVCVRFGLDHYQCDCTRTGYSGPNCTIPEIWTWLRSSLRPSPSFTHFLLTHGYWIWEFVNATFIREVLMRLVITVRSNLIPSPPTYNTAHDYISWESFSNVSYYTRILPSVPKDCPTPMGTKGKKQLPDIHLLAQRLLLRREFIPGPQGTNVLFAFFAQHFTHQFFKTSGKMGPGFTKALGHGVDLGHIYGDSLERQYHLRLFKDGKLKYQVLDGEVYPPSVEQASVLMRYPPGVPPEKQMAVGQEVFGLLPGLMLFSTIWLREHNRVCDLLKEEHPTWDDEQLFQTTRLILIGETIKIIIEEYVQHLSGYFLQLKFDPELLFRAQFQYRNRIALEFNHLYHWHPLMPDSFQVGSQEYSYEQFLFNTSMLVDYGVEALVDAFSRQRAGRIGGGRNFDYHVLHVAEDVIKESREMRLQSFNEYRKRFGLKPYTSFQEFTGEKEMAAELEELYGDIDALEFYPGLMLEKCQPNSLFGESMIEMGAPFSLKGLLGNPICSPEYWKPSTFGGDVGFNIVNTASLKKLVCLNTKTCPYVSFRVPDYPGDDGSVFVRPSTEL
Description: Inhibition of Prostaglandin G/H synthase mediated PGF2-alpha formation in rat basophilic leukemia (RBL-1) cells.

Test [2] has as its target T2, Polyunsaturated fatty acid 5-lipoxygenase (Rattus norvegicus, UniProt P12527).
T2 sequence (P12527 whole entry): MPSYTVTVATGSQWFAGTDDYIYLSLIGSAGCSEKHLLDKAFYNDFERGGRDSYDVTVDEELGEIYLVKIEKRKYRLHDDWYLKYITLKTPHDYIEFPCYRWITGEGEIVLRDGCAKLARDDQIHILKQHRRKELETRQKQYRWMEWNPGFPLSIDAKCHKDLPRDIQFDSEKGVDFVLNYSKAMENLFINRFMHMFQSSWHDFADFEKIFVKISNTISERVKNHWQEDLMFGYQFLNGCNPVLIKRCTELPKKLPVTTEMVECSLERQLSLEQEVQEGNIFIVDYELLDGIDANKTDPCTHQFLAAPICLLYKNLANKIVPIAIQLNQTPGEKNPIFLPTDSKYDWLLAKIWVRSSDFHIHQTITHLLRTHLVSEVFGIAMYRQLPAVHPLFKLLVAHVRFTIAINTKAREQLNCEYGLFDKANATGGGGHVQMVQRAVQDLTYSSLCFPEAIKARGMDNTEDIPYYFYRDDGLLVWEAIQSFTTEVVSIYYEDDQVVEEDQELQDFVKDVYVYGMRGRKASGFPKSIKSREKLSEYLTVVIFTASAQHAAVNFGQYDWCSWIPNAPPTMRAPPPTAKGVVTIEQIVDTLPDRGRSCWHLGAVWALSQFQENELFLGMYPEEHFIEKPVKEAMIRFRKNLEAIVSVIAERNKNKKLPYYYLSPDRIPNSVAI
Description: Inhibition 5-lipoxygenase mediated LTB4 formation in rat basophilic leukemia (RBL-1) cells. Put shortly:
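Washed in cold PBS pH 7.4 and resuspended at 2 × 10⁶ cells/mL in PBS with 1.0 mM calcium. Preincubated with test agent in 1% DMSO for 10 min at room temperature, then stimulated with A23187 (5 μM) for 7 min at 37 °C. LTB₄ in the supernatant measured by RIA. Percent inhibition taken against vehicle; IC₅₀ by linear regression on log concentration.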

Test [3] deals with T3, Polyunsaturated fatty acid 5-lipoxygenase (Rattus norvegicus) (UniProt P12527).
T3 sequence (whole entry): T2 sequence (P12527 whole entry)
Description: Inhibition of LTB4 in whole cell 5-lipoxygenase assay in an intact rat basophilic leukemia (RBL-1) cell line at 16 uM. The procedure, abridged: (§1)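 RBL-1 cells grown at 37 °C in suspension in MEM with 12% FBS under 5% CO₂. Washed in cold PBS pH 7.4 and resuspended at 2 × 10⁶ cells/mL in PBS with 1.0 mM calcium. Preincubated with test agent in 1% DMSO for 10 min at room temperature, then stimulated with A23187 (5 μM) for 7 min at 37 °C. LTB₄ in the supernatant measured by RIA. Percent inhibition taken against vehicle; IC₅₀ by linear regression on log concentration.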

Test [4] concerns the target T4, Cyclooxygenase (Rattus norvegicus) (UniProt P35355+Q63921). The test is described as follows: Inhibition of PGF2-alpha formation in Prostaglandin G/H synthase assay in an intact rat basophilic leukemia (RBL-1) cell line at 16 uM. Put shortly: (§2)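 RBL-1 suspension cultures (MEM, 12% FBS, 37 °C, 5% CO₂) were washed in PBS and held at 2 × 10⁶ cells/mL in PBS containing 1.0 mM Ca. Cells were exposed to compound in 1% DMSO for 10 min at room temperature, then to 5 μM A23187 for 7 min at 37 °C, and chilled on ice to stop. PGF₂α in the supernatant was measured by RIA. Percent inhibition was calculated relative to vehicle-treated cells.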

For test [5], the target named is T4, Cyclooxygenase (Rattus norvegicus). The test is described as follows: Inhibition of PGF2-alpha formation in Prostaglandin G/H synthase assay in an intact rat basophilic leukemia (RBL-1) cell line at 10 uM. Put shortly:
as §2

Test [6] has as its target T3, Polyunsaturated fatty acid 5-lipoxygenase (Rattus norvegicus). The test is described as follows: Inhibition of LTB4 in whole cell 5-lipoxygenase assay in an intact rat basophilic leukemia (RBL-1) cell line at 10 uM. Put shortly: as §1
The target is the same in test [7]. The test is described as follows: Inhibition of LTB4 in whole cell 5-lipoxygenase assay in an intact rat basophilic leukemia (RBL-1) cell line. The procedure, abridged:
as §1

Bounds are passed on as bounds.

For orientation: IC50 means the concentration at which inhibition is half-maximal. Low readings indicate greater potency in that assay, high ones weaker potency in that assay. As for `Cn1c(S)nnc1-c1ccccc1Nc1cccc(C(F)(F)F)c1`, the results for the IC50 in test [1] and in test [2] were 30000 nM and 12000 nM, respectively.

For the compound `Cc1ccc(Cl)c(Nc2ccccc2-c2nnc(N)s2)c1Cl`, the IC50 in test [1] turned out to be 6100 nM; in test [2] it was 690 nM.

The inhibition is the share of the control response that was lost under treatment. Regarding `Cc1ccc(Cl)c(Nc2ccccc2-c2nnc(O)n2C)c1Cl`, the inhibition in test [3] and in test [4] was less than 40% throughout.

Consider `Oc1n[nH]c(-c2ccccc2Nc2cccc(C(F)(F)F)c2)n1`, for which the inhibition in test [5] and in test [6] was less than 40% each time.

As to `Cc1ccc(Cl)c(Nc2ccccc2-c2nnc(S)s2)c1Cl`, the IC50 in test [1] stood at 1700 nM.

`Nc1nnc(-c2ccccc2Nc2cccc(C(F)(F)F)c2)o1` displayed an IC50 in test [1] of 7100 nM.

Regarding `Cc1ccc(Cl)c(Nc2ccccc2-c2nnc(N)o2)c1Cl`, the figures for the inhibition in test [5] and in test [6] were less than 40% and 45%, respectively.

The compound `FC(F)(F)c1cccc(Nc2ccccc2-c2n[nH]c(S)n2)c1` registered an inhibition in test [3] of less than 40%.

For the compound `Cc1ccc(Cl)c(Nc2ccccc2-c2n[nH]c(S)n2)c1Cl`, the inhibition in test [3] and in test [4] was less than 40% in each case.

For `Cc1ccc(Cl)c(Nc2ccccc2-c2nnc(NC#N)o2)c1Cl`, the IC50 in test [1] worked out at 250 nM.

Regarding `Cc1ccc(Cl)c(Nc2ccccc2-c2nnc(S)n2C)c1Cl`, the figures for the inhibition in test [3] and in test [4] were 86% and less than 40%, respectively.

In turn, `Nc1nnc(-c2ccccc2Nc2cccc(C(F)(F)F)c2)s1` had an IC50 in test [1] of 11000 nM.

On to `Cn1c(O)nnc1-c1ccccc1Nc1cccc(C(F)(F)F)c1`, for which the inhibition in test [3] and in test [4] was less than 40% in each case.

In the case of `Oc1nnc(-c2ccccc2Nc2cccc(C(F)(F)F)c2)s1`, the IC50 in test [7] was 7400 nM.

Take `Cc1ccc(Cl)c(Nc2ccccc2-c2nnc(NC#N)s2)c1Cl`: the IC50 in test [1] was found to be 1900 nM; in test [2] it was 290 nM.

With `N#CNc1nnc(-c2ccccc2Nc2cccc(C(F)(F)F)c2)s1`, the IC50 in test [1] was determined as 2600 nM; in test [2] it was 1700 nM.

`N#CNc1nnc(-c2ccccc2Nc2cccc(C(F)(F)F)c2)o1` yielded an IC50 in test [1] of 1000 nM.
